Assay results reported in ChEMBL document CHEMBL5647695, “Cyclin-dependent kinase 9 (CDK9) is a novel prognostic marker and therapeutic target in osteosarcoma” (EBioMedicine, 2019).
Activity calls are given as the source filed them. The rule behind the calls is not given here.

Experiments:
[1] = biological target: Cyclin-dependent kinase 9 (Homo sapiens) (UniProt P50750); assay: Inhibition of CDK9 in human KHOS/NP cells assessed as reduction in phosphorylated RNAPII protein expression at Ser2 residue incubated for 48 hrs by Western blot analysis; assay type: cell-based; settings: dose 2.5-20 µM
In short: (§1)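 Cells seeded in 6-well plates (6 × 10^5 cells/well) and treated with 2.5, 5, 10, 20 μM for 48 h. RIPA lysates resolved by SDS-PAGE and blotted to nitrocellulose. Primary antibodies to CDK9, RNAPII ser2, total RNAPII, MCL-1, BIRC5 and tubulin (1:1000, 4 °C overnight), then IR-dye secondaries; infrared imaging. Densitometry relative to tubulin, mean ± SE in triplicate.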

[2] = biological target: Cyclin-dependent kinase 9 (Homo sapiens) (UniProt P50750); assay: Inhibition of CDK9 in human U2OS cells assessed as reduction in phosphorylated RNAPII protein expression at Ser2 residue incubated for 48 hrs by Western blot analysis; assay type: cell-based; settings: dose 2.5-20 µM; in short: as §1
KHOS/NP [3] = assay: Inhibition of cell migration in human KHOS/NP cells at 10 uM by wound healing assay; assay type: functional, cell-based; settings: time 24-72 hrs
In short: (§2)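 Monolayers of 4 × 10^5 cells/well in 6-well plates, grown overnight, scratched with two parallel lines, then exposed to 10 μM in 2% FBS medium for 72 h. Photographed at 0, 24, 48, 72 h; width measured at five sites per image. Migration distance = (width at 0 h − width at time point)/2.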

[4] = biological target: Cyclin-dependent kinase 9 (Homo sapiens) (UniProt P50750); assay: Inhibition of CDK9 in human U2OS cells assessed as reduction in BIRC5 protein expression incubated for 48 hrs by Western blot analysis; assay type: cell-based; settings: dose 2.5-20 µM; in short: as §1
U2OS [5] = assay: Cytotoxicity against human U2OS cells assessed as reduction in viable cell number incubated for 3 days by microscopic analysis; assay type: functional, cell-based; settings: dose 2.5-20 µM, time 3.0 day
In short: (§3)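 Cells treated with 0, 2.5, 5, 10, 20 μM for 72 h, then examined by light microscopy for morphology and number of viable cells.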

U2OS [6] = assay: Inhibition of colony formation in human U2OS cells assessed as reduction in colony number and size incubated for 12 days by Giemsa staining based analysis; assay type: functional, cell-based; settings: dose 5-10 µM, time 12.0 day
In short: (§4)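 Seeded at 150 cells/well in 12-well plates with 0, 5 or 10 μM inhibitor; 12 days at 37 °C. Colonies fixed 10 min in methanol, stained 20 min with 10% Giemsa and photographed.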

U2OS [7] = assay: Induction of apoptosis in human U2OS cells assessed as dead cells at 10 uM by Annexin V/PI staining based flow cytometry analysis (reference value: 0.1%); assay type: functional
U2OS [8] = assay: Induction of apoptosis in human U2OS cells assessed as late apoptotic cells at 10 uM by Annexin V/PI staining based flow cytometry analysis (reference value: 0.4%); assay type: functional
KHOS/NP [9] = assay: Cytotoxicity against human KHOS/NP cells assessed as reduction in viable cell number incubated for 3 days by microscopic analysis; assay type: functional, cell-based; settings: dose 2.5-20 µM, time 3.0 day; in short: as §3
[10] = biological target: Cyclin-dependent kinase 9 (Homo sapiens) (UniProt P50750); assay: Inhibition of CDK9 in human KHOS/NP cells assessed as reduction in BIRC5 protein expression incubated for 48 hrs by Western blot analysis; assay type: cell-based; settings: dose 2.5-20 µM; in short: as §1
U2OS [11] = assay: Induction of apoptosis in human U2OS cells assessed as viable cells at 10 uM by Annexin V/PI staining based flow cytometry analysis (reference value: 94.5%); assay type: functional; settings: read-out: Activity
KHOS/NP [12] = assay: Effect on CDK9 protein expression in human KHOS/NP cells at 2.5 to 20 uM incubated for 48 hrs by Western blot analysis; assay type: functional, cell-based; settings: dose 2.5-20 µM; in short: as §1
U2OS [13] = assay: Inhibition of cell migration in human U2OS cells at 10 uM by wound healing assay; assay type: functional, cell-based; settings: time 24-72 hrs; in short: as §2
KHOS/NP [14] = assay: Cytotoxicity against human KHOS/NP cells assessed as morphological changes incubated for 3 days by microscopic analysis; assay type: functional, cell-based; settings: dose 2.5-20 µM, time 3.0 day; in short: as §3
KHOS/NP [15] = assay: Cytotoxicity against human KHOS/NP cells assessed as inhibition of cell proliferation incubated for 5 days by MTT assay; assay type: functional, cell-based
In short: (§5)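 Cells in RPMI 1640 with 10% FBS, seeded at 4 × 10^3 cells/well in 96-well plates and exposed to 0, 2.5, 5, 10, 20 μM for 5 days. MTT (5 mg/mL stock) added for 4 h at 37 °C; formazan dissolved in acid isopropanol and read at 490 nm. IC50 from the dose–response; mean ± SE of 2 experiments in triplicate.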

[16] = biological target: Cyclin-dependent kinase 9 (Homo sapiens) (UniProt P50750); assay: Inhibition of CDK9 in human U2OS cells assessed as reduction in MCL-1 protein expression incubated for 48 hrs by Western blot analysis; assay type: cell-based; settings: dose 2.5-20 µM; in short: as §1
U2OS [17] = assay: Induction of apoptosis in human U2OS cells assessed as early apoptotic cells at 10 uM by Annexin V/PI staining based flow cytometry analysis (reference value: 5%); assay type: functional
U2OS [18] = assay: Cytotoxicity against human U2OS cells assessed as morphological changes incubated for 3 days by microscopic analysis; assay type: functional, cell-based; settings: dose 2.5-20 µM, time 3.0 day; in short: as §3
KHOS/NP [19] = assay: Induction of apoptosis in human KHOS/NP cells assessed as late apoptotic cells at 10 uM by Annexin V/PI staining based flow cytometry analysis (reference value: 0.3%); assay type: functional
U2OS [20] = assay: Effect on CDK9 protein expression in human U2OS cells at 2.5 to 20 uM incubated for 48 hrs by Western blot analysis; assay type: functional, cell-based; settings: dose 2.5-20 µM; in short: as §1
[21] = biological target: Cyclin-dependent kinase 9 (Homo sapiens) (UniProt P50750); assay: Inhibition of CDK9 in human KHOS/NP cells assessed as reduction in MCL-1 protein expression incubated for 48 hrs by Western blot analysis; assay type: cell-based; settings: dose 2.5-20 µM; in short: as §1
U2OS [22] = assay: Effect on RNAPII total protein expression in human U2OS cells at 2.5 to 20 uM incubated for 48 hrs by Western blot analysis; assay type: functional, cell-based; settings: dose 2.5-20 µM; in short: as §1
KHOS/NP [23] = assay: Induction of apoptosis in human KHOS/NP cells assessed as early apoptotic cells at 10 uM by Annexin V/PI staining based flow cytometry analysis (reference value: 5.3%); assay type: functional
KHOS/NP [24] = assay: Antitumor activity against human KHOS/NP cells cultured as 3D spheroids assessed as reduction in spheroid diameter at 10 uM incubated for 12 days with media replacement for every 24 to 48 hrs and measured every 2 days by Calcein AM staining based fluorescence microscopic analysis relative to control; assay type: functional; parameters: scale not given: the % may be the effect or the level left; settings: time 12 day
In short: (§6)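 Spheroids grown in 3D hydrogel culture plates, 2 × 10^5 cells/well, with 10 μM inhibitor added at seeding; untreated cells as blank control. 37 °C, 5% CO2, medium changed every 24–48 h. Diameter photographed every 2 days; at 12 days spheroids harvested, stained 15 min with 0.25 μM Calcein AM and imaged by fluorescence microscopy. Mean ± SE of 2 experiments in triplicate.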

KHOS/NP [25] = assay: Effect on RNAPII total protein expression in human KHOS/NP cells at 2.5 to 20 uM incubated for 48 hrs by Western blot analysis; assay type: functional, cell-based; settings: dose 2.5-20 µM; in short: as §1
KHOS/NP [26] = assay: Inhibition of colony formation in human KHOS/NP cells assessed as reduction in colony number and size incubated for 12 days by Giemsa staining based analysis; assay type: functional, cell-based; settings: dose 5-10 µM, time 12.0 day; in short: as §4
KHOS/NP [27] = assay: Induction of apoptosis in human KHOS/NP cells assessed as viable cells at 10 uM by Annexin V/PI staining based flow cytometry analysis (reference value: 94.1%); assay type: functional; settings: read-out: Activity
U2OS [28] = assay: Antitumor activity against human U2OS cells cultured as 3D spheroids assessed as reduction in spheroid diameter at 10 uM incubated for 12 days with media replacement for every 24 to 48 hrs and measured every 2 days by Calcein AM staining based fluorescence microscopic analysis relative to control; assay type: functional; parameters: scale not given: the % may be the effect or the level left; settings: time 12 day; in short: as §6
U2OS [29] = assay: Cytotoxicity against human U2OS cells assessed as inhibition of cell proliferation incubated for 5 days by MTT assay; assay type: functional, cell-based; in short: as §5

Cyclin-dependent kinase 9 (Homo sapiens), sequence (P50750 whole entry): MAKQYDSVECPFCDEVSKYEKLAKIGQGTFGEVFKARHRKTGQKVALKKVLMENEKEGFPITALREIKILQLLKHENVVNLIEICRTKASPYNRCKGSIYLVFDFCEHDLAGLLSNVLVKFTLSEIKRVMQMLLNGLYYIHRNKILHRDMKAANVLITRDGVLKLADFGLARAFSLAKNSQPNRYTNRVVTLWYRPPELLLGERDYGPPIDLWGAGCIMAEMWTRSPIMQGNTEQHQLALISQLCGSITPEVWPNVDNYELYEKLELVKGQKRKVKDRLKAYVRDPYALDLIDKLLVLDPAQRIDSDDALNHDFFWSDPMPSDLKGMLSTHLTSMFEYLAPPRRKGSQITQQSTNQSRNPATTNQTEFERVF

For `COc1ccccc1-c1cc(Nc2cccc(CS(N)(=O)=O)c2)ncn1`, the inhibition [1] was “Dose-Dependent Effect”, the inhibition [2] was “Dose-Dependent Effect” and the inhibition (KHOS/NP [3]) was “Dose-Dependent Effect”. The inhibition [4] was “Dose-Dependent Effect”, the Activity (U2OS [5]) was “Dose-Dependent Effect” and the inhibition (U2OS [6]) was “Dose-Dependent Effect”. For the same molecule, the Activity (U2OS [7]) was 0.3%, the Activity (U2OS [8]) was 1.5% and the Activity (KHOS/NP [9]) was “Dose-Dependent Effect”. For the same molecule, the inhibition [10] was “Dose-Dependent Effect”, the viability at 10 µM (U2OS [11]) was 91.8% and the Activity (KHOS/NP [12]) was “inactive”. For the same molecule, the inhibition (U2OS [13]) was “Dose-Dependent Effect”, the Activity (KHOS/NP [14]) was “Dose-Dependent Effect” and the IC50 (KHOS/NP [15]; 120 h) was 6.5 µM. The Activity (KHOS/NP [15]; time 5.0 day) was “Dose-Dependent Effect”, the inhibition [16] was “Dose-Dependent Effect” and the Activity (U2OS [17]) was 6.4%. For the same molecule, the Activity (U2OS [18]) was “Dose-Dependent Effect”, the Activity (KHOS/NP [19]) was 6% and the Activity (U2OS [20]) was “inactive”. The inhibition [21] was “Dose-Dependent Effect”, the Activity (U2OS [22]) was “inactive” and the Activity (KHOS/NP [23]) was 2.8%. The Activity (KHOS/NP [24]) was 48.8%, the Activity (KHOS/NP [25]) was “inactive” and the inhibition (KHOS/NP [26]) was “Dose-Dependent Effect”. For the same molecule, the viability at 10 µM (KHOS/NP [27]) was 88.5%, the Activity (U2OS [28]) was 57.4% and the IC50 (U2OS [29]; 120 h) was 5.8 µM. For the same molecule, the Activity (U2OS [29]; time 5.0 day) was “Dose-Dependent Effect”.
